ChEMBL document CHEMBL3526065, “Metabolism of [6]-shogaol in mice and in cancer cells” (Drug Metab Dispos, 2012)

What was measured:
[1] = Antioxidant activity assessed as DPPH radical scavenging activity; type: physicochemical
Plasma [2] = assay: Drug metabolism in C57BL/6J mouse plasma assessed as sulfated form of metabolite formation at 200 mg/kg, po after 2 to 4 hrs by LC/MS analysis; type: ADME, organism-based; parameters: dose 200 mg/kg, route oral; conditions: in vivo
[3] = Drug excretion in C57BL/6J mouse feces assessed as (2R)-2-amino-3-(3-hydroxy-1-(4-hydroxy-3-methoxyphenyl)decan-5-ylthio)propanoic acid formation at 200 mg/kg, po by HPLC-ECD analysis relative to control; type: ADME, organism-based; parameters: dose 200 mg/kg, route oral; conditions: in vivo
In short: (§1)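 Female C57BL/6J mice gavaged once with 200 mg/kg in corn oil, or corn oil alone (n = 5 each). 24-h feces collected in metabolic cages. Feces extracted by sonication 90 min in MeOH/H2O (50/50) + 0.1% acetic acid, centrifuged, diluted fivefold. Analysed by HPLC with electrochemical array detection (Gemini C18, phosphate/acetonitrile/THF gradient), compared against vehicle controls.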

[4] = Drug excretion in C57BL/6J mouse feces assessed as 5-cysteinyl-[6]-shogaol formation at 200 mg/kg, po by HPLC-ECD analysis relative to control; type: ADME, organism-based; parameters: dose 200 mg/kg, route oral; conditions: in vivo; in short: as §1
[5] = Drug excretion in C57BL/6J mouse feces assessed as 2-((2R)-2-amino-3-(3-hydroxy-1-(4-hydroxy-3-methoxyphenyl)decan-5-ylthio)propanamido)acetic acid formation at 200 mg/kg, po by HPLC-ECD analysis relative to control; type: ADME, organism-based; parameters: dose 200 mg/kg, route oral; conditions: in vivo; in short: as §1
[6] = Drug excretion in C57BL/6J mouse feces assessed as (2R)-2-acetamido-3-(3-hydroxy-1-(4-hydroxy-3-methoxyphenyl)decan-5-ylthio)propanoic acid formation at 200 mg/kg, po by HPLC-ECD analysis relative to control; type: ADME, organism-based; parameters: dose 200 mg/kg, route oral; conditions: in vivo; in short: as §1
[7] = Drug excretion in C57BL/6J mouse feces assessed as 5-N-acetylcysteinyl-[6]-shogaol formation at 200 mg/kg, po by HPLC-ECD analysis relative to control; type: ADME, organism-based; parameters: dose 200 mg/kg, route oral; conditions: in vivo; in short: as §1
[8] = Drug excretion in C57BL/6J mouse feces assessed as 1-(4'-hydroxy-3'-methoxyphenyl)-4-decen-3-ol formation at 200 mg/kg, po by HPLC-ECD analysis relative to control; type: ADME, organism-based; parameters: dose 200 mg/kg, route oral; conditions: in vivo; in short: as §1
[9] = Drug excretion in C57BL/6J mouse feces assessed as 5-methoxy-1-(4'-hydroxy-3'-methoxyphenyl)-decan-3-one formation at 200 mg/kg, po by HPLC-ECD analysis relative to control; type: ADME, organism-based; parameters: dose 200 mg/kg, route oral; conditions: in vivo; in short: as §1
[10] = Drug excretion in C57BL/6J mouse feces assessed as 3',4'-dihydroxyphenyl-decan-3-one formation at 200 mg/kg, po by HPLC-ECD analysis relative to control; type: ADME, organism-based; parameters: dose 200 mg/kg, route oral; conditions: in vivo; in short: as §1
[11] = Drug excretion in C57BL/6J mouse feces assessed as 1-(4'-hydroxy-3'-methoxyphenyl)-decan-3-ol formation at 200 mg/kg, po by HPLC-ECD analysis relative to control; type: ADME, organism-based; parameters: dose 200 mg/kg, route oral; conditions: in vivo; in short: as §1
[12] = Drug excretion in C57BL/6J mouse feces assessed as 5-methylthio-1-(4'-hydroxy-3'-methoxyphenyl)-decan-3-one formation at 200 mg/kg, po by HPLC analysis relative to control; type: ADME, organism-based; parameters: dose 200 mg/kg, route oral; conditions: in vivo; in short: as §1
[13] = Drug excretion in C57BL/6J mouse feces assessed as 1-(4'-hydroxy-3'-methoxyphenyl)-decan-3-one formation at 200 mg/kg, po by HPLC analysis relative to control; type: ADME, organism-based; parameters: dose 200 mg/kg, route oral; conditions: in vivo; in short: as §1
[14] = Drug excretion in C57BL/6J mouse feces assessed as 5-methylthio-1-(4'-hydroxy-3'-methoxyphenyl)-decan-3-ol formation at 200 mg/kg, po by HPLC-ECD analysis relative to control; type: ADME, organism-based; parameters: dose 200 mg/kg, route oral; conditions: in vivo; in short: as §1
[15] = Drug recovery in C57BL/6J mouse urine assessed as glucuronidated form of metabolite formation at 200 mg/kg, po by HPLC-ECD analysis; type: ADME, organism-based; parameters: dose 200 mg/kg, route oral; conditions: in vivo
In short: (§2)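 Female C57BL/6J mice gavaged with 200 mg/kg in corn oil or vehicle (n = 5); 24-h urine collected in metabolic cages. 50 μl urine deproteinized with MeOH. Analysis with and without deconjugation.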

[16] = Drug recovery in C57BL/6J mouse urine assessed as sulfated form of metabolite formation at 200 mg/kg, po by HPLC-ECD analysis; type: ADME, organism-based; parameters: dose 200 mg/kg, route oral; conditions: in vivo; in short: as §2
[17] = Drug metabolism in human HCT116 cells assessed as 1-(4'-hydroxy-3'-methoxyphenyl)-4-decen-3-ol formation at 10 uM after 24 hrs by HPLC-ECD analysis; type: ADME, cell-based; conditions: hct-116, 24 h
In short: (§3)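 Cells (1.0 × 10⁶) attached 24 h in six-well plates, then exposed to 10 μM final in McCoy's 5A with 10% FBS. Extracted with equal volume acetonitrile, diluted 5-fold, analysed by HPLC with electrochemical detection.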

[18] = Drug metabolism in human HCT116 cells assessed as 1-(4'-hydroxy-3'-methoxyphenyl)-decan-3-ol formation at 10 uM after 24 hrs by HPLC-ECD analysis; type: ADME, cell-based; conditions: hct-116, 24 h; in short: as §3
[19] = Drug metabolism in human HCT116 cells assessed as 1-(4'-hydroxy-3'-methoxyphenyl)-decan-3-one formation at 10 uM after 24 hrs by HPLC-ECD analysis; type: ADME, cell-based; conditions: hct-116, 24 h; in short: as §3
HT-29 [20] = assay: Drug metabolism in human HT-29 cells assessed as 1-(4'-hydroxy-3'-methoxyphenyl)-decan-3-ol formation at 10 uM by HPLC-ECD analysis; type: ADME, cell-based; conditions: ht-29, 10 µM; in short: as §3
HT-29 [21] = assay: Drug metabolism in human HT-29 cells assessed as 1-(4'-hydroxy-3'-methoxyphenyl)-decan-3-one formation at 10 uM by HPLC-ECD analysis; type: ADME, cell-based; conditions: ht-29, 10 µM; in short: as §3
[22] = Drug metabolism in human H1299 cells assessed as 1-(4'-hydroxy-3'-methoxyphenyl)-decan-3-ol formation at 10 uM after 24 hrs by HPLC-ECD analysis; type: ADME, cell-based; conditions: nci-h1299, 24 h; in short: as §3
[23] = Drug metabolism in human H1299 cells assessed as 1-(4'-hydroxy-3'-methoxyphenyl)-decan-3-one formation at 10 uM after 24 hrs by HPLC-ECD analysis; type: ADME, cell-based; conditions: nci-h1299, 24 h; in short: as §3
[24] = Drug metabolism in mouse CL-13 cells assessed as 1-(4'-hydroxy-3'-methoxyphenyl)-decan-3-ol formation at 10 uM after 24 hrs by HPLC-ECD analysis; type: ADME, cell-based; conditions: cl-13, 24 h; in short: as §3
[25] = Drug metabolism in mouse CL-13 cells assessed as 1-(4'-hydroxy-3'-methoxyphenyl)-decan-3-one formation at 10 uM by HPLC-ECD analysis; type: ADME, cell-based; conditions: cl-13, 10 µM; in short: as §3
[26] = Cytotoxicity against human HCT116 cells assessed as growth inhibition after 24 hrs by MTT assay; type: functional, cell-based; conditions: HCT-116, 24 h
In short: (§4)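 Cells seeded at 3000/well, attached 24 h at 37°C, then exposed to test agents (0–80 μM, 0.1% DMSO final) for 24 h in McCoy's 5A with 10% FBS. Medium replaced with 2.41 mM MTT for 3 h at 37°C; formazan dissolved in DMSO, absorbance 550 nm. Viability as percentage of DMSO control; mean ± S.D., n = 6.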

[27] = Cytotoxicity against human H1299 cells assessed as growth inhibition after 24 hrs by MTT assay; type: functional, cell-based; conditions: NCI-H1299, 24 h; in short: as §4
HCT-116 [28] = assay: Induction of apoptosis in human HCT116 cells assessed as apoptotic cells at 10 uM after 24 hrs by TUNEL assay; type: functional
In short: (§5)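 HCT-116 or H-1299 cells seeded at 1.0 × 10⁵/well, after 24 h exposed for 24 h to compound (10–80 μM) or DMSO control. Cells were proteinase K-pretreated, formaldehyde-fixed, and slide-mounted for peroxidase TUNEL staining. Ten fields per slide counted at 400×; brown-nucleus cells given as percentage of total cells; mean ± S.E., n = 10.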

NCI-H1299 [29] = assay: Induction of apoptosis in human H1299 cells assessed as apoptotic cells at 10 uM after 24 hrs by TUNEL assay; type: functional; in short: as §5
HCT-116 [30] = assay: Induction of apoptosis in human HCT116 cells assessed as apoptotic cells at 20 uM after 24 hrs by TUNEL assay; type: functional; in short: as §5
NCI-H1299 [31] = assay: Induction of apoptosis in human H1299 cells assessed as apoptotic cells at 20 uM after 24 hrs by TUNEL assay; type: functional; in short: as §5
[32] = Drug recovery in C57BL/6J mouse urine assessed as glucuronidated form of metabolite formation at 200 mg/kg, po by LC/MS analysis; type: ADME, organism-based; parameters: dose 200 mg/kg, route oral; conditions: in vivo; in short: as §2
[33] = Drug recovery in C57BL/6J mouse urine assessed as sulfated form of metabolite formation at 200 mg/kg, po by LC/MS analysis; type: ADME, organism-based; parameters: dose 200 mg/kg, route oral; conditions: in vivo; in short: as §2
Plasma [34] = assay: Drug metabolism in A/J mouse plasma assessed as sulfated form of metabolite formation at 200 mg/kg, po after 2 to 4 hrs by HPLC analysis; conditions: in vivo
Plasma [35] = assay: Drug metabolism in A/J mouse plasma assessed as glucuronidated form of metabolite formation at 200 mg/kg, po after 2 to 4 hrs by LC/MS analysis; conditions: in vivo
Plasma [36] = assay: Drug metabolism in A/J mouse plasma assessed as glucuronidated form of metabolite formation at 200 mg/kg, po after 2 to 4 hrs by HPLC-ECD analysis; conditions: in vivo

CCCCC[C@H](O)CC(=O)CCc1ccc(O)c(OC)c1 [GINGEROL]
IC50 [1]: 28 µM

CCCCC/C=C/C(=O)CCc1ccc(O)c(OC)c1 [SHOGAOL]
Drug metabolism (Plasma [2]): metabolite_detected
IC50 [1]: 8 µM
Drug excretion [3]: metabolite_detected
Drug excretion [4]: metabolite_detected
Drug excretion [5]: metabolite_detected
Drug excretion [6]: metabolite_detected
Drug excretion [7]: metabolite_detected
Drug excretion [8]: metabolite_detected
Drug excretion [9]: metabolite_detected
Drug excretion [10]: metabolite_detected
Drug excretion [11]: metabolite_detected
Drug excretion [12]: metabolite_detected
Drug excretion [13]: metabolite_detected
Drug excretion [14]: metabolite_detected
Drug recovery [15]: metabolite_detected
Drug recovery [16]: metabolite_detected
Drug metabolism [17]: metabolite_detected
Drug metabolism [18]: metabolite_detected
Drug metabolism [19]: metabolite_detected
Drug metabolism (HT-29 [20]): metabolite_detected
Drug metabolism (HT-29 [21]): metabolite_detected
Drug metabolism [22]: metabolite_detected
Drug metabolism [23]: metabolite_detected
Drug metabolism [24]: metabolite_detected
Drug metabolism [25]: metabolite_detected
IC50 [26]: 18.7 µM
IC50 [27]: 16.9 µM
Activity (HCT-116 [28]): 10.3%
Activity (NCI-H1299 [29]): 5.2%
Activity (HCT-116 [30]): 31.2%
Activity (NCI-H1299 [31]): 31.6%
Drug recovery [32]: metabolite_detected
Drug recovery [33]: metabolite_detected
Drug metabolism (Plasma [34]): metabolite_detected
Drug metabolism (Plasma [35]): metabolite_detected
Drug metabolism (Plasma [36]): metabolite_detected
